# The list is not random: actives were taken first. Their share in the collection is about 3.7%.
# KCNK3 inh: human KCNK3 channel inhibition, primary screen. AID 602410. CHO-KCNK3 thallium flux, FluxOR fluorescence; stronger effect = lower value. hit rate 0.84% among 340,000. B-score at 10 µM;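 active means B-score under library mean minus 4 SD, starting fluorescence ratio at most library mean plus 5 SD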;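 further: more negative B-score means stronger inhibition of thallium flux through KCNK3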
# Kir21 block: blocks the mouse Kir2.1 inward-rectifier potassium channel | P35561 | HEK293-Kir2.1, FluxOR thallium flux fluorescence; stronger effect = lower value | B-score at 10 µM | hit rate 0.85% among 310,000 | AID 1672;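 active means fluorescence ratio B-score at or below minus 3 SD of library scores, with starting-brightness B-score within 2 SD, cut at about -4.2 in these data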;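 further: channel flux triggered by added potassium and thallium sulfate stimulus; B-score of peak minus minimum fluorescence over baseline after thallium stimulus; more negative B-score means stronger Kir2.1 block with less thallium influx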
# Target sequence (P35561 whole entry, looked up): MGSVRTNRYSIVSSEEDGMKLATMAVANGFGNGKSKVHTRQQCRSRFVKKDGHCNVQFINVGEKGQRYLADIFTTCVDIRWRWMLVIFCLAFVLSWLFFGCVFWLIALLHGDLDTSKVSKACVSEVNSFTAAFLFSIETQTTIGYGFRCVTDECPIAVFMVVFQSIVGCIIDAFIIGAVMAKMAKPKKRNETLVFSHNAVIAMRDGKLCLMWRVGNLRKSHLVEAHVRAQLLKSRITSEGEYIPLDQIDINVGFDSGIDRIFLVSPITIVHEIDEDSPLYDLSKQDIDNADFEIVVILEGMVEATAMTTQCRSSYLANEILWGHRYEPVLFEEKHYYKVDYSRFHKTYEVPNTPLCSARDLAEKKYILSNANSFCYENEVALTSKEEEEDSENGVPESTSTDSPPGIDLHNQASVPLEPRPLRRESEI
# KCNK9 block: inhibitors of human KCNK9 two-pore domain potassium channel; HEK293 KCNK9, FluxOR thallium flux fluorescence; stronger effect = lower value; B-score at 10 µM; AID 488922; hit rate 1.2% among 310,000; Q9NPC2;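 active means ratio B-score over 3 SD below the library mean, with starting fluorescence within 5 SD of its mean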;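 further: negative B-score means less thallium flux so channel inhibition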
# hERG protect: compounds protecting human hERG from proarrhythmic drug block | AID 1511 | activation (rescue from dofetilide block), less the hit threshold, % at 10 µM | CHO-hERG, FluxOR thallium flux, dofetilide IC70 present | hit rate 0.51% among 310,000 | Q12809;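 active means activation above the mean of controls blocked by dofetilide plus 5 SD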;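 further: thallium influx through hERG after potassium depolarization seen as dye fluorescence rise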
# KCNQ1 act: potentiators or activators of human KCNQ1 potassium channel. hit rate 0.35% among 310,000. B-score at 10 µM. CHO-K1 KCNQ1, thallium flux FluxOR fluorescence; stronger effect = higher value;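 active means fluorescence ratio B-score, a plate-corrected score, at least three library SD, with initial intensity B-score within 5 SD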
#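 Assay system: CHO-K1 cells stably expressing KCNQ1; Medium: assay buffer with matched DMSO; Also added: K+/Tl+ depolarizing stimulus; Dosing: single dose; Timing: dye 90 min, compound 20 min, room temperature; Measured by: kinetic FluxOR thallium fluorescence, 10-s 1-Hz baseline, 110-s post-stimulus read; Read-out: peak-minus-minimum fluorescence over initial fluorescence, negative-control normalized, B-scored.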
# KCNQ1 inh: blocks the human KCNQ1 potassium channel | P51787 | CHO-K1 KCNQ1, FluxOR thallium flux fluorescence; stronger effect = higher value | B-score at 10 µM | hit rate 1.3% among 310,000 | AID 2642;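 active means compounds whose thallium flux B-score, printed positive for inhibition, exceeds three library SD while starting fluorescence stays within three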;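 further: channel opened by potassium depolarization with thallium stimulus after 20 min compound exposure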
# KCNK9 inh conf: human KCNK9 inhibitor confirmation; inhibition, % at 10 µM; shares compounds with KCNK9 block; HEK293 KCNK9 cells, FluxOR thallium flux fluorescence; hit rate 43% among 4,900;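 active means thallium signal inhibited by more than 5 SD of the compound-free buffer control wells, on both duplicate plates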;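 further: 0% = assay buffer control wells without compound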
# Kir2-1 spec: mouse Kir2.1 off-target activity of KCNK9 modulators; AID 492993; inhibition, % at 10 µM; hit rate 4% among 4,900; Kir2.1 cells, FluxOR thallium flux fluorescence; shares compounds with KCNK9 block;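 active means thallium signal drop more than 5 SD beyond the mean of the no-compound control wells, seen in both duplicate plates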;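 further: signal is fluorescence rise after thallium addition divided by baseline fluorescence; plate controls were assay buffer only for no effect and full block by chlorpromazine control for full effect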
# HEK293 Tl ctr: non-induced cell nonspecific activity of KCNK9 modulators. non-induced KCNK9-HEK293, FluxOR thallium flux. shares compounds with KCNK9 block. inhibition, % at 10 µM. hit rate 40% among 4,900;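 active means thallium signal drop beyond 5 SD of the untreated control mean, on both duplicate plates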;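 further: plate controls were buffer only IC0 wells for no effect and SID17386958 at its maximal inhibitory level for full effect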
# KCNK3 inh conf: confirmation of human KCNK3 two-pore domain potassium channel inhibitors; shares compounds with KCNK3 inh; CHO-KCNK3 thallium flux, FluxOR fluorescence; 0% buffer, 100% carvedilol maximal block; ratio percent of control, % at 10 µM; hit rate 99% among 2,400;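 active means ratio percent of control, averaged over triplicates, above buffer control mean plus 5 SD, cut at about 64% in these data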;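 further: ratio is the fluorescence rise from min to max over baseline after thallium stimulus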
# KCNK3 noninduced: activity in cells without induced KCNK3 expression. shares compounds with KCNK3 inh. non-induced KCNK3 parental cells, FluxOR thallium flux; stronger effect = lower value. thallium flux ratio (lower = more inhibition) at 10 µM. hit rate 40% among 2,400. AID 651747;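 active means thallium flux ratio, averaged over three wells, more than 5 SD below the buffer control mean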;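 further: host cells are CHO cells without KCNK3 induction; ratio is peak minus trough fluorescence over baseline then normalized to buffer controls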
# The depositor's hits bear a star; i = inactive; . = no result given.
SMILES,KCNK3 inh,Kir21 block,KCNK9 block,hERG protect,KCNQ1 act,KCNQ1 inh,KCNK9 inh conf,Kir2-1 spec,HEK293 Tl ctr,KCNK3 inh conf,KCNK3 noninduced
Cc1cccc(C(=O)NC(=S)Nc2cccc3nc(C)ccc23)c1,i,-0.28,i,-6.8,i,i,i,i,i,.,.
Cc1nc2c(-c3ccc(F)cc3)c(C)nn2c(C)c1CCC(=O)N1CCC(Cc2ccccc2)CC1,-10*,0.45,-9.82*,-10.3,i,i,i,i,41.5%*,115.0*,i
O=C1c2ccccc2C(Nc2ccc(F)c(Cl)c2)N1Cc1ccco1 (stereo unspecified),-8.71*,-1.78,i,-13.0,i,i,.,.,.,97.7*,i
Cc1cc(Cl)ccc1C(=O)C1CCCN(C(=O)c2ccc3ncccc3c2)C1 (stereo unspecified),i,0.24,i,-14.3,i,i,i,i,i,.,.
Cc1ccc([N+](=O)[O-])cc1-c1[nH]c(-c2ccc(O)c(O)c2)nc1-c1ccccc1,-9.8*,-1.33,-9.01*,-29.1,i,i,39.5%*,i,i,111.3*,i
COc1ccc(C)cc1NC(=O)c1cccc(C(=O)Nc2cc(C)ccc2OC)n1,i,0.28,-15.5*,-8.4,i,i,61.0%*,i,31.5%*,107.3*,i
c1ccc(CN2CCC(Nc3nc(-c4cccs4)nc4ccccc34)CC2)cc1,-10*,-1.01,i,-41.1,i,i,.,.,.,126.0*,0.14*
CC1=NN(c2ccc(C(=O)O)cc2)C(=O)/C1=C/c1ccc(-c2ccccc2F)o1,i,1.16,i,-7.5,i,i,i,i,i,.,.
C=CCN1C(=O)c2ccccc2NC1c1ccc(Br)s1 (stereo unspecified),i,-3.75,-9.19*,-12.8,i,i,37.5%*,i,30.0%*,107.0*,i
CC1CCC(C(C)C)C(OC(=O)COC(=O)c2ccc(N)cc2)C1 (stereo unspecified),i,0.59,i,-3.0,i,i,i,i,i,.,.
Cc1sc(NC(=O)c2ccco2)c(CN2CCN(c3ccc(F)cc3)CC2)c1C,-10.5*,-0.96,-14.8*,-11.0,i,i,i,i,29.0%*,110.0*,0.153*
CN(C)c1ccc(/C=C2\Oc3ccc(C#Cc4cccc(N)c4)cc3C2=O)cc1,i,.,.,.,.,.,.,.,.,.,.
N#Cc1c(-c2ccccc2)c(-c2ccccc2)n(Cc2ccco2)c1NC(=O)c1cccs1,-12.7*,-0.8,-12.6*,-4.6,i,6*,57.5%*,i,41.5%*,112.0*,i
O=C(OCc1ccc2c(c1)OCO2)c1cccc(S(=O)(=O)N2CCCCC2)c1,-9.26*,0.93,-19*,-7.6,i,i,72.5%*,i,29.5%*,114.0*,i
COc1ccccc1-c1nc(-c2ccccc2)[nH]c(=O)c1C#N,i,-1.19,i,-10.8,i,i,.,.,.,.,.
COc1ccc(S(=O)(=O)Nc2nc3ccccc3nc2Nc2ccc3c(c2)OCO3)cc1,.,-0.46,i,-10.0,i,i,.,.,.,.,.
COc1ccccc1CNS(=O)(=O)c1cc(-c2cc(C)no2)ccc1C(C)C,-9.5*,-0.43,-11.1*,-15.7,i,6*,59.5%*,i,37.5%*,119.0*,0.139*
CC(C)(c1ccccc1)c1ccc(OCCn2cnc3ccccc3c2=O)cc1,-13.3*,-0.77,i,-9.8,i,i,i,i,40.0%*,72.7*,0.149*
Cc1sc2ncnc(N3CCN(S(=O)(=O)c4ccc(Br)cc4)CC3)c2c1C,-12.2*,0.08,i,-16.1,i,i,.,.,.,115.7*,0.149*
CCC1(C)Cc2ccccc2-c2nc(NN)[nH]c(=O)c21 (stereo unspecified),i,-0.87,i,-9.7,i,i,.,.,.,.,.
COc1ccc(CCNC(=O)COc2ccc(C)nc2[N+](=O)[O-])cc1OC,i,0.41,i,-6.5,i,i,.,.,.,.,.
CCCOc1ccc(CNC(=O)c2ccc3c(c2)N(CC)CCS3)cc1,i,-0.77,i,-9.7,i,i,i,i,i,.,.
COc1ccc(OC)c(NC(=O)CCC(=O)Oc2ccc(C)cc2)c1,i,-0.04,i,4.0,i,i,.,.,.,.,.
CCn1c(SCC(=O)c2cc(C)ccc2C)nc2cc(S(=O)(=O)N3CCOCC3)ccc21,i,-2.63,i,-14.8,i,i,i,i,i,.,.
CC(C)NC(=O)CC(c1ccccc1)c1cc(Br)ccc1O (stereo unspecified),i,-0.18,i,-18.2,i,i,.,.,.,.,.
SMILES,KCNK3 inh,Kir21 block,KCNK9 block,hERG protect,KCNQ1 act,KCNQ1 inh,KCNK9 inh conf,Kir2-1 spec,HEK293 Tl ctr,KCNK3 inh conf,KCNK3 noninduced
CCOc1ccc(CCNC(=O)COC(=O)c2cccc(S(=O)(=O)N3CCCC3)c2)cc1OCC,-9.22*,-1.29,-9.42*,-8.6,i,i,38.5%*,i,36.5%*,65.0*,i
O=C(Cn1c(CO)nc2ccccc21)Nc1cc(C(F)(F)F)ccc1N1CCOCC1,-10.2*,-0.37,i,-5.9,i,i,.,.,.,65.7*,i
COc1ccc(CN2CCN(Cc3ccccc3F)CC2)cc1OC,i,-2.24,i,-11.8,i,i,.,.,.,.,.
CCN(CC)C(=O)Oc1cc2c(-c3cc4cccc(OC)c4o3)cc(=O)oc2cc1C,-13.9*,1.13,-20.7*,-16.5,i,i,77.0%*,i,i,101.3*,i
Cc1cc(C(=O)N/N=C/c2ccc(-c3cccc(Br)c3)o2)n[nH]1,-11.1*,0.55,-17.1*,-14.4,i,i,44.0%*,i,i,87.3*,i
O=C(CN(C(=O)CNC(=O)c1ccco1)c1ccc(Cl)c(Cl)c1)NC1CCCCC1,i,0.24,i,-9.8,i,i,.,.,.,.,.
COc1ccccc1CNC(=O)c1csc(Cc2ccc(Cl)cc2)n1,-13.4*,4.59,i,-10.2,i,i,i,i,26.0%*,122.3*,0.136*
Cn1cccc1/C=C1\CCC/C(=C\c2cccn2C)C1=O,-12*,-8.56,-9.56*,-36.2,i,14*,77.5%*,60.5%*,i,0.0,i
Cc1nc([N+](=O)[O-])cn1-c1nc2ccccn2c1[N+](=O)[O-],i,-0.07,i,0.8,i,i,.,.,.,.,.

# High-throughput results: PubChem BioAssay, Johns Hopkins Ion Channel Center
